The text below walks through data of the array DNA melting data of Ke et al. (doi:10.1101/2024.01.08.574731).

A short description of data set [1]: melting temperature; fluorescence melt of hairpins on a sequencing array, two-state fit, raised by 9.35 °C to match UV melts. The following applies: sodium 0.088 M. In outline: (§1)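 In 50 mM Na-HEPES pH 8.0 containing 25 mM NaCl, hairpins from the library on a sequenced MiSeq flow cell were imaged for Cy3 fluorescence at 2.5 °C steps up to 60 °C, with Cy3 and quencher oligos annealed. After normalisation to pre-quench Cy3 and to control constructs, two-state fits with bootstrapping gave melting temperature and folding enthalpy. Four replicates were combined by inverse-variance weighting, and fitted temperatures were shifted up by 9.35 °C to match UV melts.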

The nature of data set [2]: folding enthalpy; higher = less favourable; fluorescence melt of hairpins on a sequencing array, two-state fit. The following applies: sodium 0.088 M. Put shortly: as §1

As to GCATTGAAAAATGC (((((....))))), the Tm in data set [1] was 49.2 °C. Further, the folding enthalpy in data set [2] was -31.2 kcal/mol.
As to GCCGGGTCGAAAGACGGC (((..(((....)))))), the Tm in data set [1] amounted to 54.9 °C. For the same sequence, in data set [2], the folding enthalpy is -31 kcal/mol.
Turning to GCGTACGAAAGTAGACGC ((((((....)))..))), in data set [1], the Tm worked out at 51.8 °C. The folding enthalpy in data set [2] is -25.3 kcal/mol.
On to GACACTGGAAACAATGTC ((((.((....)).)))), for which the Tm in data set [1] was found to be 31.9 °C. Also, the folding enthalpy in data set [2] was -33.6 kcal/mol.
Take GTCATGAAAATGAC (((((....))))): the Tm in data set [1] amounted to 50.1 °C. The folding enthalpy in data set [2] was -27.1 kcal/mol.
As for GTTACGGGAAACCGTAGC (.(((((....))))).), the Tm in data set [1] turned out to be 48.5 °C. Besides, the folding enthalpy in data set [2] is -18.3 kcal/mol.
As to GACCGACGAAAGTCTGTC (((.(((....))).))), in data set [1], the Tm was 48.7 °C. The folding enthalpy in data set [2] was -31.1 kcal/mol.
GAACGCGAAAGCGCATTC ((((((....)))..))): the Tm in data set [1] amounted to 25.9 °C. Further, the folding enthalpy in data set [2] was -7.58 kcal/mol.
As to GCGGATATCCGC ((((....)))), the Tm in data set [1] amounted to 56.7 °C. Besides, the folding enthalpy in data set [2] is -33.9 kcal/mol.
For GATCTAGGAATAGATC ((((((....)))))), in that order: 42.9 °C and -29.3 kcal/mol.
GGTCTCGGAAACGAAACC (((.(((....))).))): the Tm in data set [1] amounted to 39.2 °C. In addition, the folding enthalpy in data set [2] is -27.5 kcal/mol.
Consider GCGACAAGTCGC ((((....)))), for which the Tm in data set [1] came to 58 °C. Besides, in data set [2], the folding enthalpy was -30 kcal/mol.
Take CGGGAGAAATCCCG (((((....))))): in data set [1], the Tm amounted to 57.1 °C. The folding enthalpy in data set [2] was -25.9 kcal/mol.
In the case of GGTATCGGAAACGATATC (.(((((....))))).), the Tm in data set [1] is 45.7 °C. In data set [2], the folding enthalpy is -24.1 kcal/mol.
The matching figures for GCGGCTCTCCGC ((((....)))): 55.6 °C and -26.3 kcal/mol.
Take GGTCTCGGAAACGGGATC (.((.((....)).)).): the Tm in data set [1] was 39 °C. In data set [2], the folding enthalpy was -28.8 kcal/mol.
GATCCCGATCGGGATC ((((((....)))))): the Tm in data set [1] is 62.3 °C. Also, in data set [2], the folding enthalpy was -50.5 kcal/mol.
On to GCTTCGCGAAAGCGTGGC ((..(((....)))..)), for which the Tm in data set [1] came out at 53.3 °C. Also, the folding enthalpy in data set [2] is -17.4 kcal/mol.
In the case of GCCAACGAAAGTTGGGGC ((((((....)))..))), the Tm in data set [1] turned out to be 65.4 °C. For the same sequence, the folding enthalpy in data set [2] is -15.3 kcal/mol.
For the sequence GTTTCCGGAAACGAAAAC ((((.((....)).)))), in data set [1], the Tm is 38.8 °C. Moreover, the folding enthalpy in data set [2] was -16.8 kcal/mol.
The matching figures for GCGTACGAAAGTACTCGC ((((((....)))..))): 46.5 °C and -15.6 kcal/mol.
GATCACCTATGTGATC ((((((....)))))): the Tm in data set [1] was 57.1 °C. Moreover, the folding enthalpy in data set [2] was -40.1 kcal/mol.
In the case of GTCCGAGGAAACTTGGGC (.((.((....)).)).), the Tm in data set [1] stood at 41 °C. Further, the folding enthalpy in data set [2] was -27.9 kcal/mol.
Consider GGGGCTTCGAAAGAACCC (((..(((....)))))), for which the Tm in data set [1] is 49.1 °C. Also, the folding enthalpy in data set [2] was -20.4 kcal/mol.
For GCGTGCCGAAAGGCCCGC (((.(((....))).))), the Tm in data set [1] was determined as 68.9 °C. Also, the folding enthalpy in data set [2] is -21.6 kcal/mol.
For the sequence GAAGGCGAAAGCCACTTC ((((((....)))..))), the Tm in data set [1] turned out to be 40.6 °C. The folding enthalpy in data set [2] was -13.1 kcal/mol.
As for GATCATATCCATGATC ((((((....)))))), the Tm in data set [1] was 47.4 °C. Moreover, in data set [2], the folding enthalpy was -35.8 kcal/mol.
For GTGCGTGGAAACGTGCAC ((((..(....)..)))), in that order: 50.8 °C and -25.3 kcal/mol.
As to CGACCGGAAACGGTCTCG ((((((....)))..))), in data set [1], the Tm came to 38 °C. Moreover, the folding enthalpy in data set [2] was -8.29 kcal/mol.
GAACTACGAAAGTATTTC (((.(((....))).))): in data set [1], the Tm was 32.7 °C. Further, the folding enthalpy in data set [2] is -13.6 kcal/mol.
GGTTCCGAAAGGATGACC ((((((....)))..))): the Tm in data set [1] was 38.2 °C. Besides, the folding enthalpy in data set [2] is -18.5 kcal/mol.
Regarding GGGCATGGAAACGTGTCC ((.((.(....).)).)), the Tm in data set [1] is 45 °C. Besides, the folding enthalpy in data set [2] is -29 kcal/mol.
The matching figures for GATCCCCCAGGGGATC ((((((....)))))): 65.2 °C and -36.4 kcal/mol.
For the sequence GCTGCGCGAAAGCATAGC (((..((....))..))), the Tm in data set [1] stood at 46.5 °C. The folding enthalpy in data set [2] was -18.2 kcal/mol.
Take GTGCTATCGAAAGATCAC (((..(((....)))))): in data set [1], the Tm came to 30.6 °C. For the same sequence, in data set [2], the folding enthalpy was -13 kcal/mol.
For GATCAGTCCCTGATC ((((((...)))))), in that order: 50.3 °C and -46.5 kcal/mol.
For GCAAATCGAAAGATATGC (((.(((....))).))), the Tm in data set [1] was determined as 45.1 °C. Moreover, the folding enthalpy in data set [2] was -29.4 kcal/mol.
